TAAR1 antag: human TAAR1 antagonists, primary screen, Fluo-8 calcium fluorescence, CHO RD-HGA16 cells; hit rate 1.5% among 360,000; inhibition, % at 3 µM; AID 624466, 2012; antagonist; Trace amine-associated receptor 1 (Homo sapiens), Q96RJ0;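 active means inhibition above a per-plate cutoff, the mean inhibition of test compounds on that plate plus 3 SD, cut at about 49% in these data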;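 further: 0% = DMSO plus EC80 beta-PEA response and 100% = DMSO alone without agonist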
Target sequence (Q96RJ0 whole entry, looked up): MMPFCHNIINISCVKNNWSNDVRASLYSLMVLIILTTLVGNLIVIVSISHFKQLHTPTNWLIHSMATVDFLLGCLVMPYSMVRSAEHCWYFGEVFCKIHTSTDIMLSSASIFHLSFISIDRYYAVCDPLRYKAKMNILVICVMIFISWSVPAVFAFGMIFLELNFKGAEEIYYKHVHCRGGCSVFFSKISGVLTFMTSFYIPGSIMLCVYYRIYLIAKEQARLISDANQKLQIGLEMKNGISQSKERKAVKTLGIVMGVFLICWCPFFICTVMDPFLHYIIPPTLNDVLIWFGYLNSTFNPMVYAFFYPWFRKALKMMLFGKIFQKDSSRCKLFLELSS
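Test system – hTAAR1-expressing CHO RD-HGA16 cells, Gα16-coupled · Reagent – β-PEA at EC80 concentration, post-compound challenge · Compound dosing – 3 µM, single point · Timing – 140 s kinetic read after compound, 140 s after agonist · Detection – Fluo-8 intracellular calcium dye fluorescence, real-time kinetic reads · Control set – DMSO and EC80 PEA controls · Repeats – n of 1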
M4 antag: human M4 muscarinic receptor antagonists, primary screen, CHO cells, Fluo-8 calcium fluorescence | CHO-hM4 cells, ACh EC80 | inhibition, % at 3 µM | hit rate 0.73% among 360,000;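 active means inhibition above its plate's cutoff, the mean inhibition of sample wells plus 3 SD, cut at about 27% in these data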;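 further: 0% = acetylcholine EC80 with DMSO and 100% = DMSO without agonist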
CHRM4 agonist: human M4 muscarinic receptor agonists, primary screen, CHO-K1 cells, Fluo-8 calcium fluorescence; hit rate 0.14% among 360,000; Muscarinic acetylcholine receptor M4 (Homo sapiens), P08173; CHO-K1 hM4/Gqi5; vehicle 0%, full acetylcholine response 100%; activation, % at 3 µM; AID 624127, 2012;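 active means activation above the run mean over all test wells plus 3 SD, cut at about 32% in these data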;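 further: peak over basal fluorescence ratio per well then scaled between controls; 0% = DMSO wells and 100% = acetylcholine at EC100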
TAAR1 ag: human TAAR1 agonists, primary screen, Fluo-8 calcium fluorescence, CHO RD-HGA16 cells. hit rate 0.99% among 360,000. activation, % at 3 µM. AID 624467, 2012. Trace amine-associated receptor 1 (Homo sapiens), Q96RJ0. vehicle wells 0%, saturating PEA agonist 100%;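 active means activation above the mean activation of all test compounds in the run plus 3 SD, cut at about 38% in these data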
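System: CHO-derived RD-HGA16 cells with stable Gα16 and human TAAR1. Times: 17-24 h plating, Fluo-8 75 min 37 °C, 30 min RT. Measured by: calcium-sensitive Fluo-8 signal, excitation 470-495, emission 515-575 nm. Read-out basis: % activation relative to PEA EC100 response. Control set: DMSO and PEA EC100. Repeats: no replicates (n 1).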
M4 PAM: human M4 muscarinic receptor positive allosteric modulators, primary screen, CHO-K1 cells, Fluo-8 calcium fluorescence; CHO-K1 hM4/Gqi5, ACh EC20; 0% = ACh EC20, 100% = maximal ACh; activation, % at 3 µM; Muscarinic acetylcholine receptor M4 (Homo sapiens), P08173; AID 624126, 2012; hit rate 0.4% among 360,000;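 active means activation above its plate's cutoff, the mean activation of sample wells plus 3 SD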
TAAR1 ag conf: human TAAR1 agonists, retest of hits, confirmation, Fluo-8 calcium fluorescence, CHO RD-HGA16 cells; shares compounds with TAAR1 ag; scaled: DMSO 0%, maximal phenethylamine 100%; activation, % at 3 µM; hit rate 82% among 2,400; AID 651783, 2012;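 active means activation above a cutoff set at the run's mean compound activation plus 3 SD, cut at about 39% in these data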
Ga16 nonsel ag: nonselective calcium mobilization agonists, CHO-Ga16 cells, counter-screen for hTAAR1 agonist project, cell-based, fluorescence, CHO-Ga16 parental line. hit rate 50% among 2,400. shares compounds with TAAR1 ag. Fluo-8 calcium fluorescence; normalized to maximal ATP response, DMSO zero. activation, % at 3 µM;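 active means activation above the run cutoff, the mean activation over all tested wells plus 3 SD, cut at about 12% in these data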;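 further: 0% = DMSO wells and 100% = maximal ATP response on the peak over basal ratio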
TAAR1 desensitize: TAAR1 desensitization by agonist hits, confirmation, counter-screen for TAAR1 agonist project, cell-based, fluorescence, tachyphylaxis | CHO RD-HGA16 hTAAR1, Fluo-8 calcium, beta-PEA response inhibition | inhibition, % at 3 µM | shares compounds with TAAR1 ag | hit rate 46% among 2,400 | AID 651951, 2012;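 active means inhibition above the run cutoff, the mean inhibition of all test compounds plus 3 SD, cut at about 49% in these data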;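 further: beta-PEA stimulus applied at its EC80; loss of beta-PEA calcium signal after compound pretreatment read as receptor desensitization; 0% = DMSO with beta-PEA at EC80 and 100% = DMSO alone without agonist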
Ga16 antag count: inhibition of ATP-evoked calcium response in CHO-Ga16 cells, counter-screen for TAAR1 agonist project, cell-based, fluorescence. shares compounds with TAAR1 ag. hit rate 39% among 2,400. inhibition, % at 3 µM. CHO-Ga16 ATP-induced calcium, Fluo-8 fluorescence. AID 651952, 2012;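 active means inhibition above the plate's mean compound inhibition plus 3 SD, computed per plate, cut at about 22% in these data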;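 further: 0% = EC80 ATP with DMSO and 100% = DMSO wells without ATP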
* = called active by the depositor; nt = not tested or not shown. Sampled rows, rich in hits. Any-hit rate of the full collection: about 3%.

SMILES | TAAR1 antag | M4 antag | CHRM4 agonist | TAAR1 ag | M4 PAM | TAAR1 ag conf | Ga16 nonsel ag | TAAR1 desensitize | Ga16 antag count
CC1(C)CC(=O)C(C(c2ccc3c(c2)OCO3)C2C(=O)CC(C)(C)CC2=O)C(=O)C1 | -10 | 6 | 2 | 2 | 9 | nt | nt | nt | nt
CN(C)CCCN(C(=O)c1ccc(S(=O)(=O)N(C)C2CCCCC2)cc1)c1nc2ccc(F)cc2s1 | 20 | 3 | 8 | 47* | 3 | 49* | 22* | 49* | 32*
CSc1sccc1/C=N/O | -1 | -5 | 1 | 2 | 5 | nt | nt | nt | nt
COc1ccc(-c2nc(CSCC(=O)N3CCc4ccccc4C3)c(C)o2)cc1OC | 29 | -4 | 2 | 68* | -4 | 94* | 2 | 60* | 1
O=c1cc(CSc2nnnn2-c2ccccc2)nc(Nc2ccc(F)cc2)[nH]1 | 32 | 7 | 3 | 66* | -9 | 97* | 5 | 67* | 26*
COc1ccccc1NC(=O)COC(=O)c1cc(C)oc1C | -2 | 11 | 1 | 3 | 10 | nt | nt | nt | nt
COc1ccccc1-c1ccc([C@@H]2C[C@H]3[C@H](CON3C)CN2CC2CCCCC2)cc1 | -36 | nt | nt | 3 | nt | nt | nt | nt | nt
CCN(CC(=O)Nc1ccccc1OC)C(=O)c1ccc(N(C)S(=O)(=O)c2ccc(C)cc2)cc1 | 42 | -7 | 19 | 11 | -4 | nt | nt | nt | nt
C=CCN1CN(CCc2ccccc2)CNC1=S | 5 | 2 | 1 | 55* | -5 | 81* | 15* | 46 | 2
O=C(N[C@H](C(=O)N1CCC[C@H]1C(=O)NCCc1ccccc1Cl)C1CCCCC1)C1CC1 | 34 | nt | nt | 46* | nt | 73* | 1 | 78* | 6
CC1(Oc2cccc(C#N)c2)CCN(Cc2ccccc2OC(F)F)C1 (stereo unspecified) | 8 | -8 | 1 | 2 | -5 | nt | nt | nt | nt
COCCNC(=O)C1CCCN(C(=O)c2nc3ccccc3s2)CC1 (stereo unspecified) | -14 | -12 | 2 | 1 | 11 | nt | nt | nt | nt
C[C@H](CO)N1C[C@H](C)[C@@H](CN(C)C(=O)Nc2ccnc(N3CCOCC3)c2)OCc2cn(nn2)CCCC1=O | -3 | nt | nt | 6 | nt | nt | nt | nt | nt
C=CCn1c2ccccc2c(=O)c2cc(C#CC[C@@H](C)O)ccc21 | 9 | -13 | 4 | 4 | 2 | nt | nt | nt | nt
Cc1nc2c(C(=O)NCCc3ccccc3Cl)c[nH]n2c(=O)c1Cl | 61* | 0 | -2 | 84* | 14 | 80* | 14* | 83* | 5
O=C1CC(O)(C(F)(F)F)Oc2c1ccc1ccccc21 (stereo unspecified) | 46 | 3 | 12 | 76* | -4 | 75* | 70* | 46 | 39*
COc1ccccc1C(=O)N1CCN(C(=O)[C@H](CCc2ccccc2)NC(=O)[C@H]2O[C@@H](n3cnc4c(N)ncnc43)[C@H](O)[C@@H]2O)CC1 | 7 | nt | nt | 0 | nt | nt | nt | nt | nt
O=C(O)c1ccc(-n2cc(C(=O)c3ccccc3O)cn2)cc1 | 14 | 16 | 2 | 65* | 0 | 19 | 9 | 13 | 14
Cc1ccc(C)c(N2CCN(C(C(=O)NC3CCCC3)C(C)C)CC2)c1 (stereo unspecified) | -13 | 14 | -1 | -1 | 1 | nt | nt | nt | nt
CCn1c(=O)n(CC)c2cc(N3CCCC3)c(NC(=O)c3ccc(C)cc3)cc21 | -23 | -2 | 0 | 46* | -4 | 1 | 1 | 2 | 11
CN1CCN(c2ccc(S(=O)(=O)N3CCCCC3)cc2NC(=O)Cc2ccc(Cl)cc2)CC1 | 24 | 9 | 5 | 57* | -8 | 36 | 28* | 23 | 22*
O=C(/C=C/c1ccc(Cl)c([N+](=O)[O-])c1)Nc1ccc(NC(=O)c2ccco2)cc1 | 12 | 7 | 1 | 5 | -6 | nt | nt | nt | nt
CC(=O)N(C1CC(C)C(C#N)(C#N)C1(C#N)C#N)N(C)C (stereo unspecified) | -12 | 10 | 0 | 5 | 1 | nt | nt | nt | nt
Cc1ccc(SC(C)C(=O)NCCC2=CCCCC2)cc1 (stereo unspecified) | -33 | 9 | -2 | 0 | -8 | nt | nt | nt | nt
CC1CCN(c2ccc3c(c2)S(=O)(=O)c2cccc(C(=O)NCc4cccc(F)c4)c2C3=O)CC1 | 91* | 7 | 15 | 67* | -2 | 26 | 36* | 60* | 62*
SMILES | TAAR1 antag | M4 antag | CHRM4 agonist | TAAR1 ag | M4 PAM | TAAR1 ag conf | Ga16 nonsel ag | TAAR1 desensitize | Ga16 antag count
CCCCCC[N+](C)(C)CCSSCC[N+](C)(C)CCCCCC | 1 | -5 | 0 | 1 | 4 | nt | nt | nt | nt
CCCCN1C(=O)C(CC(=O)NC2CCCCC2)CC(C(=O)N2CCCCCC2)=C1C (stereo unspecified) | -18 | 8 | 0 | 0 | 0 | nt | nt | nt | nt
O=S(=O)(NCCc1csc(-c2ccccc2)n1)c1ccc2c(c1)OCCO2 | 34 | -8 | 8 | 94* | -2 | 62* | 43* | 32 | 24*
COc1ccc(CSC(=N)N)cc1[N+](=O)[O-] | -19 | 10 | 2 | 0 | -7 | nt | nt | nt | nt
O=C1NC(Cc2cnc[nH]2)C(=O)N2CCCC12 (stereo unspecified) | 0 | nt | nt | 0 | nt | nt | nt | nt | nt
CC(=O)Nc1ccc(/C=N/N2C(=O)NC(C)(c3ccc(OC(F)F)cc3)C2=O)cc1 (stereo unspecified) | 97* | 17 | 10 | 140* | 0 | 138* | 105* | 104* | 93*
NC(c1ccccc1)c1csc(NC(=O)Nc2cccc(Cl)c2)n1 (stereo unspecified) | 29 | 9 | 17 | 64* | -2 | 74* | 22* | 57* | 36*
COc1ccc(N=Cc2sc(O)c3ccccc23)cc1 | 64* | -1 | 7 | 84* | -2 | 46* | 72* | 53* | 69*
O=C(Nc1ccc(Br)cc1)N1CCc2ccccc2C1 | 15 | -10 | 5 | 16 | 0 | nt | nt | nt | nt
Cc1nn(C)c(C)c1/C=C(\C#N)S(=O)(=O)c1ccc(F)cc1 | -1 | -25 | 7 | 1 | -1 | nt | nt | nt | nt
O=[N+]([O-])c1cccc(-c2cc3cccc[n+]3cc2-c2cccc([N+](=O)[O-])c2)c1 | -3 | 0 | 0 | -1 | 2 | nt | nt | nt | nt

Screens as filed in PubChem.
